Paper PMC5045800 (Journal of chromatography. B, Analytical technologies in …, 2016)

Key:
[1] = Stability of processed sample; format: in vitro ADME, rat; conditions: plasma extracts; for Deviation from nominal concentration after 24 h in the auto-sampler: 24 h at 15°C (data not shown); for Auto-sampler at 15°C (1h) stability, percent of nominal concentration: n=3, mean ± SD
How it was run: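 Spiked rat plasma (50 μL) was mixed with 100 μL acetonitrile internal-standard working solution (125 ng/mL) and centrifuged at 20,800 x g for 5 min at 4°C. The supernatant extracts were held in the auto-sampler at 15°C for 1 h and 24 h. They were then compared with freshly obtained extracts at low and high QC levels in triplicate, by LC-MS/MS.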

[2] = Stability of oncrasins in rat plasma; format: in vitro ADME; conditions: for Stability after 2 h at room temperature: bench-top, 2 h (data not shown); for Three freeze-thaw cycles stability, percent of nominal concentration: freeze −80°C / thaw RT; for Three freeze-thaw cycles stability, percent of nominal concentration / Long term -80°C (14 days) stability, percent of nominal concentration / Short-term (1h) stability, percent of nominal concentration: n=3, mean ± SD; for Short-term (1h) stability, percent of nominal concentration: room temperature bench-top 1 h
How it was run: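 Blank rat plasma was spiked at low and high QC levels, three replicates per level, then measured by LC-MS/MS against freshly prepared samples at the same concentrations. Results are percent of nominal. Short-term bench-top: room temperature for 1, 2 and 3 h. Freeze-thaw: three cycles of −80°C freezing and room-temperature thawing. Long-term: 14 days of storage.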

[3] = Pharmacokinetic study in rats after intravenous oncrasin-266 formulation; format: in vivo, Sprague-Dawley rats; conditions: mean ± SD, n=5; for AUC / Cmax: rat plasma; for Cl / Vd / t1/2: rat
How it was run: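 Male adult Sprague-Dawley rats received the prodrug formulation IV through a jugular vein cannula at 10, 25 or 50 mg/kg (n=5 per dose). Blood (200 μL) was drawn predose and at 0.0167 to 48 h into heparinized tubes. Plasma was spun at 20,800 x g for 3 min and kept at −80°C. Urine was collected over 0–24 h. Analytes were quantified by validated LC-MS/MS. Each rat's profile was analysed noncompartmentally.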

[4] = analyte after I.V. oncrasin-266 formulation 10 mg/kg
[5] = analyte after I.V. oncrasin-266 formulation 25 mg/kg
[6] = analyte after I.V. oncrasin-266 formulation 50 mg/kg

SMILES | Deviation from nominal concentration after 24 h in the auto-sampler [1] | Stability after 2 h at room temperature [2] | AUC [3, 4] | Cmax [3, 4] | AUC [3, 5] | Cmax [3, 5] | AUC [3, 6] | Cmax [3, 6] | Cl [3, 4] | Vd [3, 4] | t1/2 [3, 4] | Cl [3, 5] | Vd [3, 5] | t1/2 [3, 5] | Cl [3, 6] | Vd [3, 6] | t1/2 [3, 6] | other results
O=Cc1cn(Cc2cccc(Cl)c2)c2ccccc12 [NSC-741908] | ≤ 15% | remained stable | 500 ± 420 ng·h/mL | 1560 ± 1550 ng/mL | 110 ± 30 ng·h/mL | 330 ± 120 ng/mL | 680 ± 420 ng·h/mL | 2140 ± 1730 ng/mL | 75.73 ± 86.14 L/kg | 47.04 ± 33.52 L/kg | 1.19 ± 0.93 h | 254.62 ± 108.12 L/kg | 443.15 ± 71.91 L/kg | 1.31 ± 0.39 h | 103.60 ± 67.32 L/kg | 137.64 ± 33.49 L/kg | 1.16 ± 0.52 h | Auto-sampler at 15°C (1h) stability, percent of nominal concentration ([1]; nominal 1 ng/mL): 113.44 ± 6.90%; Auto-sampler at 15°C (1h) stability, percent of nominal concentration ([1]; nominal 100 ng/mL): 100.25 ± 2.67%; Three freeze-thaw cycles stability, percent of nominal concentration ([2]; nominal 1 ng/mL): 110.20 ± 6.79%; Three freeze-thaw cycles stability, percent of nominal concentration ([2]; nominal 100 ng/mL): 95.15 ± 4.53%; Long term -80°C (14 days) stability, percent of nominal concentration ([2]; nominal 1 ng/mL): 112.67 ± 2.45%; Long term -80°C (14 days) stability, percent of nominal concentration ([2]; nominal 100 ng/mL): 93.46 ± 5.62%; Short-term (1h) stability, percent of nominal concentration ([2]; nominal 1 ng/mL): 101.00 ± 12.58%; Short-term (1h) stability, percent of nominal concentration ([2]; nominal 100 ng/mL): 99.21 ± 5.62%
OCc1cn(Cc2cccc(Cl)c2)c2ccccc12 [Oncrasin-72] | ≤ 15% | remained stable | 2220 ± 330 ng·h/mL | 15550 ± 5330 ng/mL | 7150 ± 1960 ng·h/mL | 52440 ± 16750 ng/mL | 23700 ± 7950 ng·h/mL | 54790 ± 30600 ng/mL | 4.56 ± 0.7 L/kg | 45.06 ± 16.70 L/kg | 7.01 ± 2.81 h | 3.62 ± 0.77 L/kg | 42.55 ± 24.3 L/kg | 7.74 ± 3.95 h | 2.30 ± 0.74 L/kg | 27.78 ± 10.36 L/kg | 8.28 ± 1.34 h | Auto-sampler at 15°C (1h) stability, percent of nominal concentration ([1]; nominal 2 ng/mL): 94.90 ± 2.54%; Auto-sampler at 15°C (1h) stability, percent of nominal concentration ([1]; nominal 200 ng/mL): 98.05 ± 6.15%; Three freeze-thaw cycles stability, percent of nominal concentration ([2]; nominal 2 ng/mL): 97.53 ± 5.94%; Three freeze-thaw cycles stability, percent of nominal concentration ([2]; nominal 200 ng/mL): 101.23 ± 10.03%; Long term -80°C (14 days) stability, percent of nominal concentration ([2]; nominal 2 ng/mL): 95.02 ± 8.54%; Long term -80°C (14 days) stability, percent of nominal concentration ([2]; nominal 200 ng/mL): 89.14 ± 0.49%; Short-term (1h) stability, percent of nominal concentration ([2]; nominal 2 ng/mL): 94.87 ± 5.31%; Short-term (1h) stability, percent of nominal concentration ([2]; nominal 200 ng/mL): 110.55 ± 3.0%
